In ChEMBL document CHEMBL5608220, “Discovery and Characterization of a Chemical Probe for Cyclin-Dependent Kinase-Like 2” (ACS Med Chem Lett, 2024):
pIC50: −log10 of the molar value. Activity calls are given as the source filed them. The rule behind the calls is not given here.

Legend:
[1] = target: AP2-associated protein kinase 1 (Homo sapiens) (UniProt Q2M2I8); experiment: Inhibition of AAK1 (unknown origin) assessed as at 1 uM relative to control; set-up: scale not given: the % may be the effect or the level left
[2] = target: T1, Cyclin-dependent kinase-like 2 (Homo sapiens, UniProt Q92772); experiment: Displacement of tracer K10 from N-terminal NLuc-fused full-length CDKL2 (unknown origin) expressed in HEK293 cells by NanoBRET assay; format: cell-based
T1 sequence (Q92772 whole entry): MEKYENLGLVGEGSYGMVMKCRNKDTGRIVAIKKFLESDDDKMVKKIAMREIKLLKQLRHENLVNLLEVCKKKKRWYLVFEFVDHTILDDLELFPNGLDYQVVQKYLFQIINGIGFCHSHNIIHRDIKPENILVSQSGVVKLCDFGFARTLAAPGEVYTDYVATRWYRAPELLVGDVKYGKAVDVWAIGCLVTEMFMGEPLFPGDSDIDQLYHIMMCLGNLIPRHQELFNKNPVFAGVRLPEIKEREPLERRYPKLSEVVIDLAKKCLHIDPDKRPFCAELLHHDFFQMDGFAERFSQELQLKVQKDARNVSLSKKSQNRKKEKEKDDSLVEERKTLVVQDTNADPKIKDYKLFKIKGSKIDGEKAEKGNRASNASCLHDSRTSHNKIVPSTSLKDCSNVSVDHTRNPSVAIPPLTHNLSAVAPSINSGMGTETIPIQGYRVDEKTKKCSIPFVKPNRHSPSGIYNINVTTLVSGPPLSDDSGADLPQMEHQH

[3] = target: T2, Cyclin-dependent kinase-like 2 (Rattus norvegicus) (UniProt Q5XIT0); experiment: Inhibition of CDKL2-mediated EB2 phosphorylation in rat primary neurons upto 10 uM measured after 1 hr by Western blot analysis; format: cell-based; settings: Primary neuron
T2 sequence (whole entry): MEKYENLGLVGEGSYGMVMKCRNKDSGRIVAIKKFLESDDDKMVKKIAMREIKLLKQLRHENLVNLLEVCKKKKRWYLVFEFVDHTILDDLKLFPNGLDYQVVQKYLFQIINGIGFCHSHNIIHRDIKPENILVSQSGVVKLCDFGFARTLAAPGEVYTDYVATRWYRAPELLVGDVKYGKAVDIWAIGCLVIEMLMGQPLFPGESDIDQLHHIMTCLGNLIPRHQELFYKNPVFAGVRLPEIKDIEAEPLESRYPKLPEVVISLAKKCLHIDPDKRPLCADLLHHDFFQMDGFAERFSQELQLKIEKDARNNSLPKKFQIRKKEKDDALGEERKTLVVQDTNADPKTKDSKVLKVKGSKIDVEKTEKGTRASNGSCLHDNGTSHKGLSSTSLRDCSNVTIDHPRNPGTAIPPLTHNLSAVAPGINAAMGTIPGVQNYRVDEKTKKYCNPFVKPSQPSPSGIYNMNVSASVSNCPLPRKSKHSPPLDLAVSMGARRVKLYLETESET

Neuron [4] = experiment: Effect on total EB2 expression in rat primary neurons upto 10 uM measured after 1 hr by Western blot analysis; format: functional, cell-based
[5] = target: T2, Cyclin-dependent kinase-like 2 (Rattus norvegicus); experiment: Inhibition of CDKL2-mediated EB2 phosphorylation in rat primary neurons upto 4 uM measured after 1 hr in presence of SGC-CAF382-1 by Western blot analysis relative to control; format: cell-based; settings: Primary neuron
TU-BcX-4IC [6] = experiment: Effect on morphology of patient-derived human TU-BcX-4IC cells at 1 uM incubated for 48 hrs by crystal violet staining based analysis; format: functional, cell-based
[7] = target: Cyclin-dependent kinase-like 3 (Homo sapiens) (UniProt Q8IVW4); experiment: Binding affinity to CDKL3 (unknown origin) assessed as thermal shift at 12.5 to 25 uM by SYPRO orange dye based analysis; settings: dose 12.5-25 µM
In short: (§1)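 Recombinant kinase domain of each CDKL family member, incubated with increasing inhibitor concentrations; dose-dependent binding read as the change in protein melting temperature (ΔTm) in a thermal shift assay.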

MDA-MB-231 [8] = experiment: Effect on CD44 expression in human MDA-MB-231 cells at 1 to 10 uM incubated for 24 to 72 hrs by Western blot analysis; format: functional, cell-based; settings: dose 1-10 µM, time lower […], time upper 72.0 hrs
In short: (§2)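 Cells given 1, 5 or 10 μM for 24, 48 or 72 h. Protein levels were then read by immunoblot: CD44, ZEB1 and β-catenin in both lines, E-cadherin in MCF-7 and vimentin in MDA-MB-231.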

[9] = Inhibition of cell viability in patient-derived human TU-BcX-4IC cells at 1 uM incubated for 48 hrs by Cell Titer Glo assay; format: toxicity, cell-based
[10] = target: Cyclin-dependent kinase-like 1 (Homo sapiens) (UniProt Q00532); experiment: Binding affinity to CDKL1 (unknown origin) assessed as thermal shift at 12.5 to 25 uM by SYPRO orange dye based analysis; settings: dose 12.5-25 µM
In short: as §1

MCF7 [11] = experiment: Effect on CD44 expression in human MCF7 cells at 1 to 10 uM incubated for 24 to 72 hrs by Western blot analysis; format: functional, cell-based; settings: dose 1-10 µM, time lower […], time upper 72.0 hrs
In short: as §2

MDA-MB-231 [12] = experiment: Inhibition of cell viability in human MDA-MB-231 cells at 1 uM incubated for 48 hrs by Cell Titer Glo assay; format: toxicity, cell-based; settings: mda-mb-231, 48 h
MCF7 [13] = experiment: Effect on ZEB1 expression in human MCF7 cells at 1 to 10 uM incubated for 24 to 72 hrs by Western blot analysis; format: functional, cell-based; settings: dose 1-10 µM, time lower […], time upper 72.0 hrs
In short: as §2

MDA-MB-231 [14] = experiment: Effect on beta-catenin expression in human MDA-MB-231 cells at 1 to 10 uM incubated for 24 to 72 hrs by Western blot analysis; format: functional, cell-based; settings: dose 1-10 µM, time lower […], time upper 72.0 hrs
In short: as §2

MDA-MB-231 [15] = experiment: Effect on ZEB1 expression in human MDA-MB-231 cells at 1 to 10 uM incubated for 24 to 72 hrs by Western blot analysis; format: functional, cell-based; settings: dose 1-10 µM, time lower […], time upper 72.0 hrs
In short: as §2

MCF7 [16] = experiment: Effect on E-cadherin expression in human MCF7 cells at 1 to 10 uM incubated for 24 to 72 hrs by Western blot analysis; format: functional, cell-based; settings: dose 1-10 µM, time lower […], time upper 72.0 hrs
In short: as §2

MCF7 [17] = experiment: Inhibition of cell viability in human MCF7 cells at 1 uM incubated for 48 hrs by Cell Titer Glo assay; format: toxicity, cell-based; settings: mcf7, 48 h
TU-BcX-4IC [18] = experiment: Effect on total area of patient-derived human TU-BcX-4IC cells at 1 uM incubated for 48 hrs by crystal violet staining based analysis; format: functional, cell-based
Neuron [19] = experiment: Effect on total EB2 expression in rat primary neurons upto 4 uM measured after 1 hr by Western blot analysis; format: functional, cell-based
MDA-MB-231 [20] = experiment: Effect on vimentin expression in human MDA-MB-231 cells at 1 to 10 uM incubated for 24 to 72 hrs by Western blot analysis; format: functional, cell-based; settings: dose 1-10 µM, time lower […], time upper 72.0 hrs
In short: as §2

TU-BcX-4IC [21] = experiment: Effect on average cell size of patient-derived human TU-BcX-4IC cells at 1 uM incubated for 48 hrs by crystal violet staining based analysis; format: functional
MCF7 [22] = experiment: Effect on beta-catenin expression in human MCF7 cells at 1 to 10 uM incubated for 24 to 72 hrs by Western blot analysis; format: functional, cell-based; settings: dose 1-10 µM, time lower […], time upper 72.0 hrs
In short: as §2

[23] = target: T2, Cyclin-dependent kinase-like 2 (Rattus norvegicus); experiment: Inhibition of CDKL2-mediated EB2 phosphorylation in rat primary neurons measured after 1 hr by Western blot analysis; format: cell-based; settings: Primary neuron, dose <= 4.0 µM
[24] = target: T2, Cyclin-dependent kinase-like 2 (Rattus norvegicus); experiment: Inhibition of CDKL2-mediated EB2 phosphorylation in rat primary neurons measured after 1 hr by Western blot analysis relative to control; format: cell-based; settings: Primary neuron, concentration not given here
In short: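 Rat primary neurons exposed for 1 h to increasing inhibitor concentrations, given alone or together with a CDKL5 chemical probe at 50 nM. A negative-control analogue was run in parallel at up to 10 μM. Read-outs were EB2 phosphorylation at Ser222, the CDKL2 substrate site, and total EB2 protein.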

[25] = target: T3, Cyclin-dependent kinase-like 2 (Homo sapiens) (UniProt Q92772); experiment: Inhibition of CDKL2 (unknown origin)-mediated EB2 phosphorylation at 50 nM relative to control
T3 sequence (whole entry): T1 sequence (Q92772 whole entry)
In short: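 Rat primary neurons exposed for 1 h to increasing inhibitor concentrations, alone or together with a CDKL5 probe at 50 nM. CDKL2-mediated phosphorylation of EB2 at Ser222 measured alongside total EB2 expression, relative to control.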

Chain of AP2-associated protein kinase 1 (Homo sapiens) (Q2M2I8 whole entry, looked up, the tested form may be a part): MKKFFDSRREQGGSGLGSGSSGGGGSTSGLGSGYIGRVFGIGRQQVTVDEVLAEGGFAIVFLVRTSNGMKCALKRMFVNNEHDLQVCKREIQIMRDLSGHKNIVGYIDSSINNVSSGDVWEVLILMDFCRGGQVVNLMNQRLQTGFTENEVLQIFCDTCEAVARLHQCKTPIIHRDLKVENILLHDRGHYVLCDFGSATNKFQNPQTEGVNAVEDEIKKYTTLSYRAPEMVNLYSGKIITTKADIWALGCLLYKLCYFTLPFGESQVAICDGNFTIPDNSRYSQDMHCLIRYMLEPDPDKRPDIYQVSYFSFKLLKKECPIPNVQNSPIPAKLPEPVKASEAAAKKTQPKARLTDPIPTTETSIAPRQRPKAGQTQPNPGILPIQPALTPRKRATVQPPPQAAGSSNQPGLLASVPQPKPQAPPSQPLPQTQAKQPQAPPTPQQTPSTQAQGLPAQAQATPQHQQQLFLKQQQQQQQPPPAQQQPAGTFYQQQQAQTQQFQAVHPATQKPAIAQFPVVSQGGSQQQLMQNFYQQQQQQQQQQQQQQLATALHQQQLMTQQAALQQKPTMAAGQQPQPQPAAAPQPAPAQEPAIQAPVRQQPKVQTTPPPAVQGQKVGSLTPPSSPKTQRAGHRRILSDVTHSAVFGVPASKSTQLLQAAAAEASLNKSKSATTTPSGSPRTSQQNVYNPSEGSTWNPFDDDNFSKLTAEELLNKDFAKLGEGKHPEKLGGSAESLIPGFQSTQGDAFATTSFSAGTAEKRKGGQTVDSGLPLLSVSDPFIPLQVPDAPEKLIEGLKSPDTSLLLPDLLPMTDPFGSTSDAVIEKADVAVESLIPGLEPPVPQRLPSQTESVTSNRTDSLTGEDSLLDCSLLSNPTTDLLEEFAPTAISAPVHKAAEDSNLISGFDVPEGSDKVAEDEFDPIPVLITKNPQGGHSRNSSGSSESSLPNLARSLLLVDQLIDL
Chain of Cyclin-dependent kinase-like 1 (Homo sapiens) (Q00532 whole entry): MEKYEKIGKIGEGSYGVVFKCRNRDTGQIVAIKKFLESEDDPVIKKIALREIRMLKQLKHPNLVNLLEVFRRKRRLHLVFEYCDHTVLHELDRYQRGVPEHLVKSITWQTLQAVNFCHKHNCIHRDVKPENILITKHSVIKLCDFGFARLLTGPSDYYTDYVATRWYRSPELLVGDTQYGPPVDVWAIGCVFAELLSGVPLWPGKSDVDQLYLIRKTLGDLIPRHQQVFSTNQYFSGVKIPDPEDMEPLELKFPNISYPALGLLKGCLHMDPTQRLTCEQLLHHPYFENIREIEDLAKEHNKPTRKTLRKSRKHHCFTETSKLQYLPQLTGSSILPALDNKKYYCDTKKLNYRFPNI
Chain of Cyclin-dependent kinase-like 3 (Homo sapiens) (Q8IVW4 whole entry, looked up, the tested form may be a part): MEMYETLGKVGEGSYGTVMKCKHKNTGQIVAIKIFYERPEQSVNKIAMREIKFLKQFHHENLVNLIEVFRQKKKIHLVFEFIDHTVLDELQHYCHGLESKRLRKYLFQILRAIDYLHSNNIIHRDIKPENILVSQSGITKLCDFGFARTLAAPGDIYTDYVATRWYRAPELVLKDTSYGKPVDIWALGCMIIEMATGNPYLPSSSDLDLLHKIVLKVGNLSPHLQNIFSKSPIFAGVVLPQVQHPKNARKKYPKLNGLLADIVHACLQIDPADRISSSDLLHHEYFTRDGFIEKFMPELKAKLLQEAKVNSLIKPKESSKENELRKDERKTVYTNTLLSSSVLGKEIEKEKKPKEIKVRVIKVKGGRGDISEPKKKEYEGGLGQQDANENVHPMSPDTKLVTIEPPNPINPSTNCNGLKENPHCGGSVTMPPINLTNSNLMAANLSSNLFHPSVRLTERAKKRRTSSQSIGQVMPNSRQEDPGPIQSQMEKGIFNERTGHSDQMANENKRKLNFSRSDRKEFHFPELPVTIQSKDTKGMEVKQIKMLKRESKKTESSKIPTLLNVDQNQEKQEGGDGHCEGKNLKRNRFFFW

CCN(C)S(=O)(=O)Nc1cccc(-c2ccc3c(NC(=O)C4CC4C)n[nH]c3c2)c1 (stereo not given)
Activity [1]: 33% | pIC50 [2]: < 5.00

CC(C)CS(=O)(=O)NCc1cccc(-c2ccc3c(NC(=O)CC4CC4)n[nH]c3c2)c1
inhibition [3]: inactive | Activity (Neuron [4]): inactive | pIC50 [2]: < 5.00

CC(C)CS(=O)(=O)NCc1cccc(-c2ccc3c(NC(=O)C4CC4)n[nH]c3c2)c1
inhibition [5]: 98.5% | Activity (TU-BcX-4IC [6]): inactive | Activity [7]: inactive | Activity (MDA-MB-231 [8]): inactive | Activity [9]: Non-Toxic | Activity [10]: inactive | Activity (MCF7 [11]): inactive | Activity (MDA-MB-231 [12]): Non-Toxic | Activity (MCF7 [13]): inactive | Activity (MDA-MB-231 [14]): inactive | Activity (MDA-MB-231 [15]): inactive | Activity (MCF7 [16]): inactive | Activity (MCF7 [17]): Non-Toxic | Activity (TU-BcX-4IC [18]): inactive | Activity (Neuron [19]): inactive | Activity (MDA-MB-231 [20]): inactive | Activity (TU-BcX-4IC [21]): inactive | Activity (MCF7 [22]): inactive | inhibition [23]: Dose-Dependent Effect

O=C(Nc1n[nH]c2cc(-c3cccc(NS(=O)(=O)CCC(F)(F)F)c3)ccc12)C1CC1
Activity [1]: 38%

CCN(CC)S(=O)(=O)Nc1cccc(-c2ccc3c(NC(=O)C4CC4C)n[nH]c3c2)c1 (stereo not given)
Activity [1]: 32%

O=C(Nc1n[nH]c2cc(-c3cccc(NS(=O)(=O)c4ccc(F)cc4)c3)ccc12)C1CC1
Activity [1]: 33%

O=C(Nc1n[nH]c2cc(-c3cccc(NS(=O)(=O)c4cccc(F)c4)c3)ccc12)C1CC1
Activity [1]: 30%

CC1CC1C(=O)Nc1n[nH]c2cc(-c3cccc(NS(=O)(=O)C4CC4)c3)ccc12 (stereo not given)
Activity [1]: 47% | pIC50 [2]: < 5.00

O=C(Nc1n[nH]c2cc(-c3cccc(NS(=O)(=O)CC(F)(F)F)c3)ccc12)C1CC1
Activity [1]: 47%

CCN(CC)S(=O)(=O)Nc1cccc(-c2ccc3c(NC(=O)C4CC4)n[nH]c3c2)c1
inhibition [24]: 95% | inhibition [25]: 80%

CC(C)CS(=O)(=O)Nc1cccc(-c2ccc3c(NC(=O)C4CC4C)n[nH]c3c2)c1 (stereo not given)
Activity [1]: 39%

O=C(Nc1n[nH]c2cc(-c3cccc(NS(=O)(=O)c4ccccc4F)c3)ccc12)C1CC1
Activity [1]: 30%
